In ChEMBL document CHEMBL1926642, “Relevance of the C-5 position to schweinfurthin induced cytotoxicity” (2011):

Columns and labels:
Type in all cases: functional
MDA-MB-435 = test: Growth inhibition of human MDA-MB-435 cells after 48 hrs by sulforhodamine B assay; conditions: MDA-MB-435, 48 h
SW-620 = test: Growth inhibition of human SW620 cells after 48 hrs by sulforhodamine B assay; conditions: SW-620, 48 h
HL-60(TB) = test: Growth inhibition of human HL-60(TB) cells after 48 hrs by sulforhodamine B assay; conditions: HL-60, 48 h
In short: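 Run in the NCI 60 cell-line screen as the full 5-dose assay that follows initial single-dose testing; GI50 is read from the dose series.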

BT-549 = test: Growth inhibition of human BT549 cells after 48 hrs by sulforhodamine B assay; conditions: BT-549, 48 h
HCC 2998 = test: Growth inhibition of human HCC2998 cells after 48 hrs by sulforhodamine B assay; conditions: HCC 2998, 48 h
RXF 393 = test: Growth inhibition of human RXF393 cells after 48 hrs by sulforhodamine B assay; conditions: RXF 393, 48 h
SF-539 = test: Growth inhibition of human SF539 cells after 48 hrs by sulforhodamine B assay; conditions: SF-539, 48 h
MDA-MB-231 = test: Growth inhibition of human MDA-MB-231/ATCC cells after 48 hrs by sulforhodamine B assay; conditions: MDA-MB-231, 48 h
CCRF-CEM = test: Growth inhibition of human CCRF-CEM cells after 48 hrs by sulforhodamine B assay
SK-OV-3 = test: Growth inhibition of human SKOV3 cells after 48 hrs by sulforhodamine B assay; conditions: SK-OV-3, 48 h
RPMI-8226 = test: Growth inhibition of human RPMI8226 cells after 48 hrs by sulforhodamine B assay; conditions: RPMI-8226, 48 h
OVCAR-8 = test: Growth inhibition of human OVCAR8 cells after 48 hrs by sulforhodamine B assay; conditions: OVCAR-8, 48 h
LOX IMVI = test: Growth inhibition of human LOXIMVI cells after 48 hrs by sulforhodamine B assay
OVCAR-4 = test: Growth inhibition of human OVCAR4 cells after 48 hrs by sulforhodamine B assay; conditions: OVCAR-4, 48 h
IGROV-1 = test: Growth inhibition of human IGROV1 cells after 48 hrs by sulforhodamine B assay; conditions: IGROV-1, 48 h
NCI-H23 = test: Growth inhibition of human NCI-H23 cells after 48 hrs by sulforhodamine B assay; conditions: NCI-H23, 48 h
NCI-H522 = test: Growth inhibition of human NCI-H522 cells after 48 hrs by sulforhodamine B assay; conditions: NCI-H522, 48 h
SNB-19 = test: Growth inhibition of human SNB19 cells after 48 hrs by sulforhodamine B assay; conditions: SNB-19, 48 h
U-251 = test: Growth inhibition of human U251 cells after 48 hrs by sulforhodamine B assay; conditions: U-251, 48 h
A498 = test: Growth inhibition of human A498 cells after 48 hrs by sulforhodamine B assay; conditions: A498, 48 h
SK-MEL-5 = test: Growth inhibition of human SK-MEL-5 cells after 48 hrs by sulforhodamine B assay; conditions: SK-MEL-5, 48 h
SK-MEL-28 = test: Growth inhibition of human SK-MEL-28 cells after 48 hrs by sulforhodamine B assay; conditions: SK-MEL-28, 48 h
HCT-116 = test: Growth inhibition of human HCT116 cells after 48 hrs by sulforhodamine B assay; conditions: HCT-116, 48 h
CAKI-1 = test: Growth inhibition of human Caki1 cells after 48 hrs by sulforhodamine B assay; conditions: CAKI-1, 48 h
A549 = test: Growth inhibition of human A549 cells after 48 hrs by sulforhodamine B assay; conditions: A549, 48 h
SK-MEL-2 = test: Growth inhibition of human SK-MEL-2 cells after 48 hrs by sulforhodamine B assay; conditions: SK-MEL-2, 48 h
[1] = Growth inhibition of human Hs 578T cells after 48 hrs by sulforhodamine B assay
OVCAR-5 = test: Growth inhibition of human OVCAR5 cells after 48 hrs by sulforhodamine B assay; conditions: OVCAR-5, 48 h
SF-268 = test: Growth inhibition of human SF268 cells after 48 hrs by sulforhodamine B assay; conditions: SF-268, 48 h
EKVX = test: Growth inhibition of human EKVX cells after 48 hrs by sulforhodamine B assay
OVCAR-3 = test: Growth inhibition of human OVCAR3 cells after 48 hrs by sulforhodamine B assay; conditions: OVCAR-3, 48 h
[2] = read-out: pLC50 (the source's name) (converted)

`COc1cc(/C=C/c2cc(F)c3c(c2)C[C@@H]2C(C)(C)[C@H](O)CC[C@@]2(C)O3)cc(O)c1C/C=C(\C)CCC=C(C)C` gave a GI50 (MDA-MB-435) of 13.2 µM, an LC50 (MDA-MB-435) of 63.1 µM and a TGI (MDA-MB-435; read-out: pTGI (converted)) of 28.8 µM. For the same compound, the GI50 (SW-620) was 3.02 µM, the LC50 (SW-620) was 33.1 µM and the TGI (SW-620; read-out: pTGI (converted)) was 9.12 µM. The GI50 (HL-60(TB)) was 1.82 µM, the CC50 (HL-60(TB); [2]) was greater than 100 µM and the TGI (HL-60(TB); read-out: pTGI (converted)) was 5.5 µM. The GI50 (BT-549) was 9.12 µM, the LC50 (BT-549) was greater than 100 µM and the TGI (BT-549; read-out: pTGI (converted)) was 37.2 µM. It also gave a GI50 (HCC 2998) of 12.9 µM, an LC50 (HCC 2998) of 56.2 µM and a TGI (HCC 2998; read-out: pTGI (converted)) of 26.9 µM. It also gave a GI50 (RXF 393) of 1.82 µM, an LC50 (50% lethal concentration) (RXF 393) of 10 µM and a TGI (RXF 393; read-out: pTGI (converted)) of 4.27 µM. The GI50 (SF-539) was 3.89 µM, the LC50 (SF-539) was 43.7 µM and the TGI (SF-539; read-out: pTGI (converted)) was 14.1 µM. It also gave a GI50 (MDA-MB-231) of 6.61 µM, a CC50 (MDA-MB-231; [2]) of 97.7 µM and a TGI (MDA-MB-231; read-out: pTGI (converted)) of 26.9 µM. It also gave a GI50 (CCRF-CEM) of 1.86 µM, an LC50 (CCRF-CEM) greater than 100 µM and a TGI (CCRF-CEM; read-out: pTGI (converted)) of 4.37 µM. For the same compound, the GI50 (SK-OV-3) was 17 µM, the LC50 (SK-OV-3) was 57.5 µM and the TGI (SK-OV-3; read-out: pTGI (converted)) was 30.9 µM. The GI50 (RPMI-8226) was 2.04 µM, the LC50 (RPMI-8226) was greater than 100 µM and the TGI (RPMI-8226; read-out: pTGI (converted)) was 4.79 µM. It also gave a GI50 (OVCAR-8) of 4.37 µM, an LC50 (OVCAR-8) of 50.1 µM and a TGI (OVCAR-8; read-out: pTGI (converted)) of 16.2 µM. It also gave a GI50 (LOX IMVI) of 1.38 µM, an LC50 (LOX IMVI) of 6.17 µM and a TGI (LOX IMVI; read-out: pTGI (converted)) of 2.88 µM. The GI50 (OVCAR-4) was 12.6 µM, the LC50 (OVCAR-4) was greater than 100 µM and the TGI (OVCAR-4; read-out: pTGI (converted)) was 37.2 µM. It also gave a GI50 (IGROV-1) of 2.95 µM, an LC50 (IGROV-1) of 53.7 µM and a TGI (IGROV-1; read-out: pTGI (converted)) of 7.94 µM. The GI50 (NCI-H23) was 2.09 µM, the LC50 (NCI-H23) was 20.9 µM and the TGI (NCI-H23; read-out: pTGI (converted)) was 5.25 µM. The GI50 (NCI-H522) was 2.19 µM, the LC50 (NCI-H522) was 30.9 µM and the TGI (NCI-H522; read-out: pTGI (converted)) was 6.92 µM. The GI50 (SNB-19) was 12.6 µM, the LC50 (SNB-19) was 55 µM and the TGI (SNB-19; read-out: pTGI (converted)) was 26.3 µM. For the same compound, the GI50 (U-251) was 2.04 µM, the LC50 (U-251) was 15.8 µM and the TGI (U-251; read-out: pTGI (converted)) was 5.01 µM. The GI50 (A498) was 28.8 µM, the LC50 (A498) was greater than 100 µM and the TGI (A498; read-out: pTGI (converted)) was greater than 100 µM. For the same compound, the GI50 (SK-MEL-5) was 7.08 µM, the LC50 (SK-MEL-5) was 44.7 µM and the TGI (SK-MEL-5; read-out: pTGI (converted)) was 20 µM. It also gave a GI50 (SK-MEL-28) of 12 µM, a CC50 (SK-MEL-28; [2]) of 56.2 µM and a TGI (SK-MEL-28; read-out: pTGI (converted)) of 25.7 µM. It also gave a GI50 (HCT-116) of 2.45 µM, an LC50 (HCT-116) of 20.4 µM and a TGI (HCT-116; read-out: pTGI (converted)) of 6.03 µM. The GI50 (CAKI-1) was 10.2 µM, the LC50 (CAKI-1) was 53.7 µM and the TGI (CAKI-1; read-out: pTGI (converted)) was 23.4 µM. For the same compound, the LC50 (A549) was 15.8 µM, the GI50 (A549; read-out: GI50) was 2.14 µM and the GI50 (A549; read-out: pGI50 (converted)) was 2.14 µM. For the same compound, the TGI (A549; read-out: pTGI (converted)) was 4.9 µM, the GI50 (SK-MEL-2) was 15.5 µM and the LC50 (SK-MEL-2) was 75.9 µM. It also gave a TGI (SK-MEL-2; read-out: pTGI (converted)) of 33.9 µM, a GI50 [1] of 8.71 µM and a CC50 [1, 2] greater than 100 µM. It also gave a TGI ([1]; read-out: pTGI (converted)) greater than 100 µM, a GI50 (OVCAR-5) of 19.1 µM and an LC50 (OVCAR-5) greater than 100 µM. It also gave a TGI (OVCAR-5; read-out: pTGI (converted)) of 70.8 µM, a GI50 (SF-268) of 10.5 µM and an LC50 (SF-268) of 63.1 µM. It also gave a TGI (SF-268; read-out: pTGI (converted)) of 25.7 µM, a GI50 (EKVX) of 11.7 µM and an LC50 (50% lethal concentration) (EKVX) of 91.2 µM. It also gave a TGI (EKVX; read-out: pTGI (converted)) of 33.1 µM, a GI50 (OVCAR-3) of 12 µM and an LC50 (OVCAR-3) of 58.9 µM. It also gave a TGI (OVCAR-3; read-out: pTGI (converted)) of 26.9 µM.
